Screening data deposited in PubChem by several laboratories.
T cruzi inh – T. cruzi replication inhibition | inhibition, % (concentration not given with the values) | hit rate 1.4% among 300,000 | T. cruzi beta-gal in NIH3T3, luminescence, 90 h;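 active = mean inhibition across valid replicates above about 55%, limit read from the data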;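 note: signal also drops with host cell toxicity which is not excluded here; higher percent means less beta-gal luminescence so fewer parasites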
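System: NIH/3T3 fibroblasts plus reporter T. cruzi. Medium: DMEM plus 2% FBS. Probe or stimulus: 5000 reporter trypomastigotes per well. Compound: single 50 nL compound addition per well in DMSO. Incubation: co-culture of at least 90 h after 3 h attachment. Detection: GalScreen β-gal luminescence, detergent lysis, 60 min. Evaluation: parasite load inhibition, %.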
DTT redox prof – compounds producing H2O2 with reducing agent – biochemical, NIH compound library profiling, artefact control for MLSCN library redox annotation, primary screen; AID 878; DTT-dependent redox cycling H2O2, phenol red/HRP absorbance; 100% = 100 µM peroxide control, 0% = buffer; activation, % at 10 µM; hit rate 0.03% among 200,000;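 active = activation of at least 50% relative to the plate's high and low controls in the primary single-dose screen; inactive = activation below 50%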;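 note: compound incubated with DTT at 0.8 mM final as the reducing agent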
L major viab – Leishmania major promastigote growth inhibition; Leishmania major promastigotes, resazurin fluorescence viability; inhibition, % at 10 µM; hit rate 9% among 200,000; AID 1063; in the data active = inhibition above about 50%;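 note: promastigotes grown with compound for 44 hours at 28 °C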
Lipid droplet – modulators of hepatic lipid droplet formation; AML12 mouse hepatocytes, oleate lipid droplets, BODIPY imaging; inhibition, % at 6.5 µM; hit rate 0.4% among 240,000; AID 1656;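 active = lipid droplet intensity inhibited by at least 50%, with more than 500 cells counted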
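System: AML12 hepatocytes (mouse). Probe or stimulus: oleic acid at 100 µM to induce lipid droplet formation. Times: overnight treatment with compound plus oleate. Detection: Image-based BODIPY and DAPI two-channel analysis. Evaluation: percent inhibition of filter-corrected integrated lipid droplet intensity per well.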
MPTP inh – blocks calcium-induced mitochondrial swelling; hit rate 1.4% among 360,000; inhibition, % at 10 µM; AID 602449; isolated mouse mitochondria, Ca2+ swelling absorbance, 30 min;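 active = inhibition of 50% or more, scaled per plate between neutral and stimulator controls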
Each line names hits and unclear results; the compound was inactive in the other large screens. The entries come from a sample that favours hits as a whole.

CCOC(=O)C(O)(c1ccc(N(CC)C(=O)COc2ccccc2)cc1)C(F)(F)F (stereo not given)	L major viab 64.6
CCOC(=O)C(O)(c1ccc(N(CC)S(=O)(=O)c2ccc(C)cc2)cc1)C(F)(F)F (stereo not given)	L major viab 92.5
O=C1CCCN1CC#CCN1CCCC1	none (no result: DTT redox prof, L major viab)
Cc1cc(S(=O)(=O)NCC(C)C)ccc1OCC(=O)N1CCN(Cc2ccccc2)CC1	none
CCc1ccc(N2C(=O)NC(=O)C(CCc3ccncc3)(CCc3ccncc3)C2=O)cc1	none
O=C1NC(=O)C(CCc2ccccn2)(Cc2ccc3c(c2)OCO3)C(=O)N1CCc1ccccc1 (stereo not given)	L major viab 97.7
Cc1cc(C)cc(N2C(=O)NC(=O)/C(=C/c3cccn3-c3ccc(Cl)cc3)C2=O)c1	L major viab 98.5
COc1ccccc1CN1CCCC(C(=O)c2ccccc2SC)C1 (stereo not given)	T cruzi inh 60.2, L major viab 67.5
O=C(c1ccc(Cl)cc1)C1CCCN(Cc2ccon2)C1 (stereo not given)	none
CCN1CCN(c2ccc([N+](=O)[O-])cc2C=C2C(=O)NC(=O)NC2=O)CC1	L major viab 59.7
CN1C(=O)/C(=C\c2ccc(N3CCCCC3)o2)C(=O)NC1=S	none
CCOC(=O)c1ccc(N=Cc2c(O)n(-c3ccccc3F)c(=S)[nH]c2=O)cc1	L major viab 61.2 (no result: DTT redox prof)
O=C(N/N=C/c1c(O)n(-c2ccccc2)c(=O)[nH]c1=O)c1ccncc1	L major viab 90.8
O=Cc1cn(Cc2cccc(F)c2)c2ccccc12	L major viab 59.0
CCN(C(=O)COC(=O)c1cn(C)c2ccccc12)c1ccc(F)cc1	none (no result: T cruzi inh, DTT redox prof, L major viab, Lipid droplet)
CC(Cc1cnccn1)NCc1c(C(=O)N2CCCCCCC2)nc2ccc(Cl)cn12 (stereo not given)	none (no result: DTT redox prof, L major viab)
Cc1nn(Cc2ccccc2)c(C)c1C=C1C(=O)NC(=S)NC1=O	L major viab 59.7
Cc1ccc2cc(C=C(C#N)C#N)c(Cl)nc2c1	none
Cc1cc(Br)c(NC(=O)CN2CC=C(c3ccccc3)CC2)c(Br)c1	T cruzi inh 72.4
Cc1ccc(CN2CCN(Cc3ccccc3)CC2)cc1	T cruzi inh 58.9
CCOC(=O)c1ccc(N=Cc2c(O)n(-c3ccc(OC)cc3)c(=S)[nH]c2=O)cc1	none
Cc1ccc(-n2c(O)c(/C=N/NC(=O)c3ccncc3)c(=O)[nH]c2=O)cc1	none
CN1CC=C(/C=C/c2ccc(-c3ccccc3)cc2)CC1	T cruzi inh 69.8 (no result: DTT redox prof, L major viab, MPTP inh)
Cc1ccc(-n2cc(CNC(C)Cc3cnccn3)c(-c3cccc(C)c3)n2)cc1 (stereo not given)	L major viab 65.1
N#Cc1ccc(C(=O)N2Cc3cnnn3-c3ccccc3C2C#N)cc1 (stereo not given)	none (no result: T cruzi inh, DTT redox prof, L major viab, Lipid droplet)
Cc1ccc(C(=O)N[C@@H](C)CN2C3=NC[C@@H](Cc4ccccc4)N3C[C@H]2Cc2ccc(O)cc2)cc1Br	L major viab 51.9 (no result: MPTP inh)
Cc1ccc(-n2c(O)c(/C=N/Nc3ccccc3)c(=O)[nH]c2=O)cc1C	none (no result: DTT redox prof, L major viab, MPTP inh)
Cc1cccc(-n2c(O)c(/C=N/NC(=O)c3ccncc3)c(=O)[nH]c2=O)c1	none (no result: DTT redox prof, L major viab)
C=CCOC(=O)C1C(C(=O)O)C2(Cl)C(Cl)=C(Cl)C1(Cl)C2(Cl)Cl (stereo not given)	none (no result: T cruzi inh, DTT redox prof, L major viab, Lipid droplet)
CSc1ccccc1C(=O)C1CCCN(Cc2ccncc2)C1 (stereo not given)	L major viab 71.3
Cc1ccsc1C(=O)C1CCCN(Cc2ccn[nH]2)C1 (stereo not given)	none
CCN1C(=O)/C(=C/c2ccc3c(c2)CCN3CCCCl)C(=O)NC1=S	L major viab 100.0
Cc1cc(S(=O)(=O)NC(C)C)ccc1OCC(=O)N1CCN(Cc2ccc3c(c2)OCO3)CC1	L major viab 96.0
CS(=O)(=O)c1ccc(C2=C(CNC(=O)c3ccc([N+](=O)[O-])cc3)[C@H]3CC[C@@H](C2)N3CCOc2ccccc2)cc1	none (no result: T cruzi inh, DTT redox prof, L major viab, Lipid droplet)
CCCC1(CC(C)CC)C(=O)NC(=O)NC1=O (stereo not given)	none (no result: T cruzi inh, DTT redox prof, L major viab, Lipid droplet)
COc1ccc(Cl)cc1C(=O)C1CCCN(Cc2cnc(C)s2)C1 (stereo not given)	L major viab 78.2
CCCCn1c(O)c(C(C)=NCCc2c[nH]c3ccccc23)c(=O)[nH]c1=O	none (no result: DTT redox prof, L major viab)
CSc1ccc(CN2CCN(C(=O)COc3cccc(C)c3)CC2)cc1	L major viab 86.6
Cc1ccc(CN2C(=O)CN=C(c3ccccc3)c3ccccc32)cc1	L major viab 57.0
